From publication PMC6412122 (Nucleic Acids Research, 2019)

Molecular target: T1, HNA polymerase T6G12_I521L (Thermococcus gorgonarius, UniProt P56689, A485L/A681S/D141A/D669Q/E143A/E609K/E664Q/E730G/I521L/I610M/K659Q/K671H/K674R/L704P/Q665P/R668K/T676R/V589A/V93Q)
T1 sequence (P56689 1-773 V93Q/D141A/E143A/A485L/I521L/V589A/E609K/I610M/K659Q/E664Q/Q665P/R668K/D669Q/K671H/K674R/T676R/A681S/L704P/E730G): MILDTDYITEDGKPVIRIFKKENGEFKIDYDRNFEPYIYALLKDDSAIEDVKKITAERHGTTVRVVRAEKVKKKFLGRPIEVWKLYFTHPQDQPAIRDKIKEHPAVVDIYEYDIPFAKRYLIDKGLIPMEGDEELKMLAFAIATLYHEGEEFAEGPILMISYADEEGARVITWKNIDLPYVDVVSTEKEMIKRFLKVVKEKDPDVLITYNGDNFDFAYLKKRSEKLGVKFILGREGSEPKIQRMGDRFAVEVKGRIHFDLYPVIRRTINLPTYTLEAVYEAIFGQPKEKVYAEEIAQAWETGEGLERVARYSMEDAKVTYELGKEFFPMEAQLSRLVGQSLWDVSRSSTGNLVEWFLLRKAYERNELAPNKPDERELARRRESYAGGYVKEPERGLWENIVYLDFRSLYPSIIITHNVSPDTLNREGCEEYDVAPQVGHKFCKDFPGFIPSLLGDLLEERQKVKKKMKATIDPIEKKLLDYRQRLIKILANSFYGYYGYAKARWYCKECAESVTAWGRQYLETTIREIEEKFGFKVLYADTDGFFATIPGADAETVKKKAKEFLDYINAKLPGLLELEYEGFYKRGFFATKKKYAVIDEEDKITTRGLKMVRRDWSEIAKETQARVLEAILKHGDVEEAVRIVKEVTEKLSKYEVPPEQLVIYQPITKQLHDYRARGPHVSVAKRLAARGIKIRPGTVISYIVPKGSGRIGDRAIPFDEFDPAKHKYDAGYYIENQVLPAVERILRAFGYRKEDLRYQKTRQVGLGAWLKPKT
Type: biochemical
Settings: global fitting, k3 fitted; duplex P2T3, 50°C
Procedure, shortened: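 Quench-flow at 50 °C: enzyme with P2T3 in 2× Thermopol mixed with nucleotide plus MgSO4 (1 mM extra Mg2+ final). Nucleotide 1.6–100 µM, 4–5 levels; ageing 5 ms–60 s. Quenched with 0.3 M EDTA; 18% denaturing PAGE; duplicates. Active enzyme level set by active-site titration (50 ms dTTP pulse, quadratic fit). Global Matlab least-squares fit; k3 refitted fixed at 0.01 or 0.02 s−1; SD from covariance matrix.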

SMILES: Cc1cn([C@@H]2CO[C@H](COP(=O)(O)OP(=O)(O)OP(=O)(O)O)[C@@H](O)C2)c(=O)[nH]c1=O [hTTP]
- k2 = kpol: 0.62 ± 0.13 s⁻¹
- k3: 0.028 ± 0.002 s⁻¹
